In ChEMBL document CHEMBL1126590, “32-Methyl-32-oxylanosterols: dual-action inhibitors of cholesterol biosynthesis” (J Med Chem, 1993) one finds IC50 and Km data, which are given here for four molecules.

What is called IC50 is the concentration that gives 50% inhibition. Low readings indicate greater potency, high ones weaker potency. By Km is commonly meant the concentration of substrate that gives half-maximal velocity.

In data set [1] the target is T1, 3-hydroxy-3-methylglutaryl-coenzyme A reductase (Homo sapiens, UniProt P04035).
T1 sequence (P04035 whole entry): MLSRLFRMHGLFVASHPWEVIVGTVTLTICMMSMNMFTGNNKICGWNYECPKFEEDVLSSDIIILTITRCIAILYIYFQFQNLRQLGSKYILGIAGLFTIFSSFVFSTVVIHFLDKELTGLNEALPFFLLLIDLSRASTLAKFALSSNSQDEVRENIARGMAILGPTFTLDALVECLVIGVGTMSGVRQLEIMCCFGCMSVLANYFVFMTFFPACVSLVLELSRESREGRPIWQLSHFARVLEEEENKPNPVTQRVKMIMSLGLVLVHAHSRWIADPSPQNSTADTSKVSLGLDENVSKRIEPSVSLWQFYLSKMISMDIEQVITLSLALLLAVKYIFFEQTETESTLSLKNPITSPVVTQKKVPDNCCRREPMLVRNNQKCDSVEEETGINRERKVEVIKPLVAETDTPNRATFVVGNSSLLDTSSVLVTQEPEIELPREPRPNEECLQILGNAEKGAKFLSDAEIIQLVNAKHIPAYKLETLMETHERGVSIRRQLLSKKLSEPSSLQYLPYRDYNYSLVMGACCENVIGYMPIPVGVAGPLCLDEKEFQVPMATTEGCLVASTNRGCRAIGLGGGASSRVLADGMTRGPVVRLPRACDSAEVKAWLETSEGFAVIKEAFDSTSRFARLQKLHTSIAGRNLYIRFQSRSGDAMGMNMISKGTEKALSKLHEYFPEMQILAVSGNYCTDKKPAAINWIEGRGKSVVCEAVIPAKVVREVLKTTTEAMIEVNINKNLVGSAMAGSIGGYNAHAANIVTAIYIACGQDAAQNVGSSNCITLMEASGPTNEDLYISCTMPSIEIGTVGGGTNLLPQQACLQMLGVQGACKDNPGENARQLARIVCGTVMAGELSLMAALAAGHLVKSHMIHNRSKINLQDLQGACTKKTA
Kind of data set: Inhibition of HMG-coA Reductase enzyme in AR45 cells. It counts as cell-based. The method in brief: (§1)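 Cells grown in McCoy's 5a medium with 1% delipidated FBS under 5% CO2 and treated 4 h with compound given as a BSA suspension from an ethanol stock (final BSA 0.5 mg/mL, ethanol ≤0.5%). Cells permeabilized with 30 μg/mL digitonin in CSK buffer pH 6.8, then preincubated 20 min at 37 °C. Conversion of [14C]HMG-CoA to mevalonolactone measured with [3H]mevalonolactone internal standard and TLC separation. Value is the concentration reducing activity to 50% of control.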

Data set [2] addresses T1, 3-hydroxy-3-methylglutaryl-coenzyme A reductase. Kind of data set: Inhibition of HMG-coA Reductase enzyme in chinese hamster ovary cells. Type of data set: cell-based, Cricetulus griseus, CHO. In short, it runs like this: as §1
The target of data set [3] is T2, Lanosterol 14-alpha demethylase (Rattus norvegicus, UniProt Q64654).
T2 sequence (Q64654 whole entry): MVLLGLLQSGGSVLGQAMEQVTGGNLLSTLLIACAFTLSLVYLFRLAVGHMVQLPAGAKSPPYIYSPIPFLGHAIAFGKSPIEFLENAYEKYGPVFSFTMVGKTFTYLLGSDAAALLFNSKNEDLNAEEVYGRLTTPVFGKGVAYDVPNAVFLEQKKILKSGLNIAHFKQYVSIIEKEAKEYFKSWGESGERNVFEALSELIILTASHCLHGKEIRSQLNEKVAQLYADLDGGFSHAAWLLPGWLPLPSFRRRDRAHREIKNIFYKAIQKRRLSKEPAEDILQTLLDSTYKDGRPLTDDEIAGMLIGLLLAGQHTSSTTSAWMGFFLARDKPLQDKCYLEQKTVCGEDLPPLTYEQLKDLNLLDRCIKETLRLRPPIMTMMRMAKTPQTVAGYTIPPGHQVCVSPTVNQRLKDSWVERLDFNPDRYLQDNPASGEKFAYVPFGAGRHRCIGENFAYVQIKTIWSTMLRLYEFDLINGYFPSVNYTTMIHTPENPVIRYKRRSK
Kind of data set: (§2) Inhibition rat liver microsome cytochrome P450DM. It counts as microsomes. The method in brief:
(§3)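 Buffer: phosphate pH 7.4 with glutathione, EDTA, 20% glycerol, NAD(P)H cofactors, isocitrate/isocitrate dehydrogenase, MgCl2, AY-9944, NaCN. Diene product quantified by UV-HPLC. IC50 taken from linear plots of reciprocal turnover vs inhibitor concentration.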
(In general: Liver microsomes are vesicles of endoplasmic reticulum, rich in cytochrome P450 enzymes.)

Data set [4] concerns the target Lanosterol 14-alpha demethylase (Cricetulus griseus). Kind of data set: Inhibition of cytochrome P450DM in intact CHO cells.
Substrate in data set [5]: [H][C@]1([C@]([H])(C)CCCC(C)C)CC[C@@]2(C)C3=C(CC[C@]12C)[C@@]1(C)CC[C@H](O)C(C)(C)C1CC3
Described as §2. It counts as microsomes. In short, it runs like this: as §3

Bounds are passed on as bounds.

Take `CC(C)CCC[C@@H](C)[C@H]1CC[C@@]2(C(C)O)C3=CCC4C(C)(C)[C@@H](O)CC[C@]4(C)C3CC[C@]12C` (stereo in doubt; 17a): the IC50 in data set [1] (ar45) is more than 20000 nM; in data set [2], 3000 nM; in data set [3] it was 330 nM; in data set [4] it was 300 nM.

As for `CC(=O)[C@@]12CC[C@H]([C@H](C)CCCC(C)C)[C@@]1(C)CCC1C2=CCC2C(C)(C)[C@@H](O)CC[C@]12C` (stereo partly drawn), the IC50 in data set [1] is more than 20000 nM; in data set [2] it was 1000 nM; in data set [3] it was 9100 nM; in data set [4] it was 2700 nM.

`CC(C)CCC[C@@H](C)[C@H]1CC[C@@]2(C(C)O)C3=CCC4C(C)(C)[C@@H](O)CC[C@]4(C)C3CC[C@]12C` (stereo in doubt; 17b): the IC50 is more than 20000 nM in data set [1], 1500 nM in data set [2], 1600 nM in data set [3] and 300 nM in data set [4].

B1: Lanosterol 14-alpha demethylase (Rattus norvegicus) (protein)
chain: MVLLGLLQSGGSVLGQAMEQVTGGNLLSTLLIACAFTLSLVYLFRLAVGHMVQLPAGAKSPPYIYSPIPFLGHAIAFGKSPIEFLENAYEKYGPVFSFTMVGKTFTYLLGSDAAALLFNSKNEDLNAEEVYGRLTTPVFGKGVAYDVPNAVFLEQKKILKSGLNIAHFKQYVSIIEKEAKEYFKSWGESGERNVFEALSELIILTASHCLHGKEIRSQLNEKVAQLYADLDGGFSHAAWLLPGWLPLPSFRRRDRAHREIKNIFYKAIQKRRLSKEPAEDILQTLLDSTYKDGRPLTDDEIAGMLIGLLLAGQHTSSTTSAWMGFFLARDKPLQDKCYLEQKTVCGEDLPPLTYEQLKDLNLLDRCIKETLRLRPPIMTMMRMAKTPQTVAGYTIPPGHQVCVSPTVNQRLKDSWVERLDFNPDRYLQDNPASGEKFAYVPFGAGRHRCIGENFAYVQIKTIWSTMLRLYEFDLINGYFPSVNYTTMIHTPENPVIRYKRRSK
In the case of B1, in data set [5], the Michaelis-Menten constant (Km) was determined as 33 µM.
